Measurements from ChEMBL document CHEMBL4477235, “Evolution of a Novel, Orally Bioavailable Series of PI3Kδ Inhibitors from an Inhaled Lead for the Treatment of Respiratory Disease” (J Med Chem, 2016).
Values after ≈ are worked out from the molar mass of the structure shown. Active and inactive are the calls of the source. The calls are words filed in the database; no cut-off is given here.

Experiments:
[1] = target: Leucine-rich repeat serine/threonine-protein kinase 2 (Homo sapiens, UniProt Q5S007); test: Inhibition of LRRK2 (unknown origin)
Rattus norvegicus [2] = test: Anti-inflammatory activity in Brown Norway rat acute OVA model of TH2-driven lung inflammation assessed as protection against eosinophil recruitment in bronchoalveolar lavage fluid at 9 mg/kg, po pretreated for 30 mins followed by OVA challenge by DAPI staining based flow cytometry; format: functional, organism-based
Summary of the method: (§1)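 Male Brown Norway rats (250–300 g) sensitized i.p. with 10 μg OVA plus 20 mg Al(OH)₃ on days 1 and 7. Oral compound given 30 min before intratracheal OVA challenge on day 21 or 28, under isoflurane. BAL taken 48 h post-challenge. Leucocytes counted by flow cytometry, gated on FSC/SSC, with DAPI+ dead cells excluded.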

[3] = target: Epidermal growth factor receptor (Homo sapiens, UniProt P00533); test: Inhibition of EGFR (unknown origin)
Aurora kinase A = Aurora kinase A (Homo sapiens, UniProt O14965); test: Inhibition of Aurora A (unknown origin)
[4] = Drug uptake in Wistar Han rat blood at 1 mg/kg measured 1 hr post dose; format: ADME, organism-based; details: read-out: Drug uptake
[5] = Volume of distribution at steady state in Sprague-Dawley rat at 3 mg/kg, po or 1 mg/kg, iv measured up to 7 hrs by LC-MS/MS analysis; format: ADME, organism-based; details: in vivo, read-out: Vdss
Summary of the method: (§2)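 Male Sprague Dawley rats, n = 2 per route, were dosed discretely at 3 mg/kg orally or 1 mg/kg intravenously. The dosing solution was DMSO/PEG200/water (5:45:50 v/v/v). Serial tail-vein blood samples were taken over 0–7 h, and parent compound was quantified by LC–MS/MS. Parameters were estimated by noncompartmental analysis.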

[6] = AUC(infinity) in Wistar Han rat at 1 mg/kg; format: ADME, organism-based; parameters: dose 1 mg/kg, time infinity; details: in vivo
Homo sapiens [7] = species: Homo sapiens; test: Selectivity ratio of IC50 for PI3Kbeta (unknown origin) to IC50 for PI3Kdelta (unknown origin)
Summary of the method: (§3)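 Ratio of each isoform's HTRF IC50 to the PI3Kδ HTRF IC50. Enzymes were preincubated 15 min with 4-fold compound dilutions in HEPES pH 7.0, MgCl2, DTT buffer. […] PIP2 was 5 µM for δ and 8 µM for α/β/γ. 60 min reaction, then EDTA quench with GRP-1 PH domain/APC/Eu detection. Four-parameter fit.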

[8] = Kinetic solubility in phosphate buffered saline at pH 7.4 after 1 hr by chemiluminescent nitrogen detection method; format: physicochemical; details: read-out: Kinetic_solubility
Summary of the method: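 The sample was then filtered, and the filtrate was quantified by calibrated flow-injection chemiluminescent nitrogen detection. Standard error was ±30 µM, and the upper limit was 500 µM from the 10 mM stock.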

[9] = target: Inhibitor of nuclear factor kappa-B kinase subunit alpha (Homo sapiens, UniProt O15111); test: Inhibition of IKK1 (unknown origin)
[10] = AUC(infinity) in Brown Norway rat acute OVA model of TH2-driven lung inflammation at 9 mg/kg, po pretreated for 30 mins followed by OVA challenge; format: ADME, organism-based; parameters: dose 9 mg/kg, route oral, time infinity; details: in vivo
Summary of the method: (§4)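 Male Brown Norway rats weighing 250–300 g were sensitised intraperitoneally with 10 μg OVA plus 20 mg Al(OH)₃ in 1 mL on days 1 and 7. On day 21 or 28 they were challenged intratracheally with 0.2 mL OVA under isoflurane. Compound was dosed orally 30 min before challenge. Blood exposure was measured in the same animals, with the 1 h post-dose concentration also recorded.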

[11] = Clearance in human liver microsomes at 0.5 uM measured up to 30 mins by LC-MS/MS analysis; format: ADME, Microsome; details: 0.5 h
[12] = Fraction unbound in Brown Norway rat acute OVA model of TH2-driven lung inflammation at 3 mg/kg, po pretreated for 30 mins followed by OVA challenge measured 1 hr post dose by HPLC analysis; format: ADME, organism-based; details: in vivo
Summary of the method: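 Unbound concentration at 1 h post-dose estimated by an internal algorithm from binding to HPLC columns coated with HSA and α-glycoprotein.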

[13] = target: Choline/ethanolamine kinase (Homo sapiens, UniProt Q9Y259); test: Inhibition of CHKB (unknown origin)
Albumin = Albumin (Homo sapiens, UniProt P02768); test: Binding affinity to human serum albumin by HPLC analysis; format: ADME; details: read-out: PB (converted)
[14] = Inhibition of DAGK (unknown origin); parameters: species or system Homo sapiens
[15] = Half life in Sprague-Dawley rat at 1 mg/kg, iv by LC-MS/MS analysis; format: ADME, organism-based; details: in vivo
Summary of the method: (§5)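 Male Sprague Dawley rats (n = 2/route), intravenous dose as a solution in DMSO/PEG200/water (5:45:50 v/v/v) at 2 mL/kg. Serial tail-vein blood sampling over 0–7 h. LC–MS/MS quantification of parent. Noncompartmental analysis.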

Homo sapiens [16] = species: Homo sapiens; test: Selectivity ratio of IC50 for PI3Kgamma (unknown origin) to IC50 for PI3Kdelta (unknown origin); summary of the method: as §3
Rattus norvegicus [17] = test: Anti-inflammatory activity in Brown Norway rat acute OVA model of TH2-driven lung inflammation assessed as protection against eosinophil recruitment in bronchoalveolar lavage fluid at 3 mg/kg, po pretreated for 30 mins followed by OVA challenge by DAPI staining based flow cytometry; format: functional, organism-based; summary of the method: as §1
Homo sapiens [18] = species: Homo sapiens; test: Selectivity ratio of IC50 for PI3Kalpha (unknown origin) to IC50 for PI3Kdelta (unknown origin); summary of the method: as §3
[19] = Drug uptake in blood of Brown Norway rat acute OVA model of TH2-driven lung inflammation at 9 mg/kg, po pretreated for 30 mins followed by OVA challenge measured 1 hr post dose; format: ADME, organism-based; details: read-out: Drug uptake
Summary of the method: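 Sensitized Brown Norway rats given oral compound 30 min before intratracheal OVA challenge. Blood concentration taken 1 h after dosing, i.e. 30 min after challenge.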

[20] = target: Diacylglycerol kinase zeta (Homo sapiens, UniProt Q13574); test: Inhibition of DAGK zeta (unknown origin)
[21] = Clearance in rat liver microsomes at 0.5 uM measured up to 30 mins by LC-MS/MS analysis; format: ADME, Microsome; details: 0.5 h
Summary of the method: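 Rat liver microsomes (0.5 mg protein/mL) prewarmed 10 min at 37 °C, started with NADPH regeneration system. Final compound 0.5 μM. Sampled at 0, 3, 6, 12 and 30 min into acetonitrile with internal standard. Peak area ratios by LC–MS/MS fitted to log-linear decline. Clearance scaled by protein concentration, incubation volume and 52.5 mg microsomal protein/g liver.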

[22] = AUC(infinity) in Brown Norway rat acute OVA model of TH2-driven lung inflammation at 3 mg/kg, po pretreated for 30 mins followed by OVA challenge; format: ADME, organism-based; parameters: dose 3 mg/kg, time infinity, route oral; details: in vivo; summary of the method: as §4
[23] = Clearance in mouse liver microsomes at 0.5 uM measured up to 30 mins by LC-MS/MS analysis; format: ADME, Microsome; details: 0.5 h
[24] = target: Phosphatidylinositol 4-kinase type 2-alpha (Homo sapiens, UniProt Q9BTU6); test: Inhibition of PI4K2A (unknown origin)
[25] = target: Inhibitor of nuclear factor kappa-B kinase subunit beta (Homo sapiens, UniProt O14920); test: Inhibition of IKK2 (unknown origin)
[26] = Oral bioavailability in Sprague-Dawley rat at 3 mg/kg measured up to 7 hrs by LC-MS/MS analysis; format: ADME, organism-based; details: in vivo, 7 h; summary of the method: as §2
Aurora kinase B = Aurora kinase B (Homo sapiens, UniProt Q96GD4); test: Inhibition of Aurora B (unknown origin)
[27] = Clearance in Sprague-Dawley rat at 1 mg/kg, iv measured up to 7 hrs by LC-MS/MS analysis relative to liver blood flow; format: ADME, organism-based; details: in vivo; summary of the method: as §5

Chain of Inhibitor of nuclear factor kappa-B kinase subunit beta (O14920 whole entry): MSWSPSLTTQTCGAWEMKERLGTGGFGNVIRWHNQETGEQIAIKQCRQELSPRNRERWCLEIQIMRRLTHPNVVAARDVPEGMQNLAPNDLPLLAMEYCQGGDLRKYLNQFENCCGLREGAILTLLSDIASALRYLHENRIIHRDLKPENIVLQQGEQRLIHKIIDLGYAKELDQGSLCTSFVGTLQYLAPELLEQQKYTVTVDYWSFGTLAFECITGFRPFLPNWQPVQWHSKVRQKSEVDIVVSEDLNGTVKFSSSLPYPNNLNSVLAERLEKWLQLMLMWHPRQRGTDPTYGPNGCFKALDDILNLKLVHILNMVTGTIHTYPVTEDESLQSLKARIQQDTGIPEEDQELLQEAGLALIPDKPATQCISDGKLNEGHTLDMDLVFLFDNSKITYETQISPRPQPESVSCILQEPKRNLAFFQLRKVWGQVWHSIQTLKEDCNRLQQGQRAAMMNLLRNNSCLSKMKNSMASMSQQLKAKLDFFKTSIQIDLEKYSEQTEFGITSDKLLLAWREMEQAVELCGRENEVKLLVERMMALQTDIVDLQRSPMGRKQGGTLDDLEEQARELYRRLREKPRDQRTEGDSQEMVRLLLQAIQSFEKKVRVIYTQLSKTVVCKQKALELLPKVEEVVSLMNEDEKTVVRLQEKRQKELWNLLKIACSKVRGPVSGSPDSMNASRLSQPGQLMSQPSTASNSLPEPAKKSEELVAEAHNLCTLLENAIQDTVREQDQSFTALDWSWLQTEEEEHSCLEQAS
Chain of Aurora kinase A (O14965 whole entry): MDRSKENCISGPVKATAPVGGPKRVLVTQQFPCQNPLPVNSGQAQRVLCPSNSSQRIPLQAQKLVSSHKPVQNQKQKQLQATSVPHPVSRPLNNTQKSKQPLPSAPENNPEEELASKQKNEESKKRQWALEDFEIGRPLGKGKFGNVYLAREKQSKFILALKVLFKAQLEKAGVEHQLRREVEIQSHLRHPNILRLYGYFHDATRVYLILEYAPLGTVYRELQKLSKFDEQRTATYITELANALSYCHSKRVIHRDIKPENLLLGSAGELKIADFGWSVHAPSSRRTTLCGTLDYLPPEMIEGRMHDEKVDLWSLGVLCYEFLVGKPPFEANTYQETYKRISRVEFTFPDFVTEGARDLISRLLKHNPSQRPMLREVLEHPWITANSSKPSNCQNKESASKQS
Chain of Leucine-rich repeat serine/threonine-protein kinase 2 (Q5S007 whole entry): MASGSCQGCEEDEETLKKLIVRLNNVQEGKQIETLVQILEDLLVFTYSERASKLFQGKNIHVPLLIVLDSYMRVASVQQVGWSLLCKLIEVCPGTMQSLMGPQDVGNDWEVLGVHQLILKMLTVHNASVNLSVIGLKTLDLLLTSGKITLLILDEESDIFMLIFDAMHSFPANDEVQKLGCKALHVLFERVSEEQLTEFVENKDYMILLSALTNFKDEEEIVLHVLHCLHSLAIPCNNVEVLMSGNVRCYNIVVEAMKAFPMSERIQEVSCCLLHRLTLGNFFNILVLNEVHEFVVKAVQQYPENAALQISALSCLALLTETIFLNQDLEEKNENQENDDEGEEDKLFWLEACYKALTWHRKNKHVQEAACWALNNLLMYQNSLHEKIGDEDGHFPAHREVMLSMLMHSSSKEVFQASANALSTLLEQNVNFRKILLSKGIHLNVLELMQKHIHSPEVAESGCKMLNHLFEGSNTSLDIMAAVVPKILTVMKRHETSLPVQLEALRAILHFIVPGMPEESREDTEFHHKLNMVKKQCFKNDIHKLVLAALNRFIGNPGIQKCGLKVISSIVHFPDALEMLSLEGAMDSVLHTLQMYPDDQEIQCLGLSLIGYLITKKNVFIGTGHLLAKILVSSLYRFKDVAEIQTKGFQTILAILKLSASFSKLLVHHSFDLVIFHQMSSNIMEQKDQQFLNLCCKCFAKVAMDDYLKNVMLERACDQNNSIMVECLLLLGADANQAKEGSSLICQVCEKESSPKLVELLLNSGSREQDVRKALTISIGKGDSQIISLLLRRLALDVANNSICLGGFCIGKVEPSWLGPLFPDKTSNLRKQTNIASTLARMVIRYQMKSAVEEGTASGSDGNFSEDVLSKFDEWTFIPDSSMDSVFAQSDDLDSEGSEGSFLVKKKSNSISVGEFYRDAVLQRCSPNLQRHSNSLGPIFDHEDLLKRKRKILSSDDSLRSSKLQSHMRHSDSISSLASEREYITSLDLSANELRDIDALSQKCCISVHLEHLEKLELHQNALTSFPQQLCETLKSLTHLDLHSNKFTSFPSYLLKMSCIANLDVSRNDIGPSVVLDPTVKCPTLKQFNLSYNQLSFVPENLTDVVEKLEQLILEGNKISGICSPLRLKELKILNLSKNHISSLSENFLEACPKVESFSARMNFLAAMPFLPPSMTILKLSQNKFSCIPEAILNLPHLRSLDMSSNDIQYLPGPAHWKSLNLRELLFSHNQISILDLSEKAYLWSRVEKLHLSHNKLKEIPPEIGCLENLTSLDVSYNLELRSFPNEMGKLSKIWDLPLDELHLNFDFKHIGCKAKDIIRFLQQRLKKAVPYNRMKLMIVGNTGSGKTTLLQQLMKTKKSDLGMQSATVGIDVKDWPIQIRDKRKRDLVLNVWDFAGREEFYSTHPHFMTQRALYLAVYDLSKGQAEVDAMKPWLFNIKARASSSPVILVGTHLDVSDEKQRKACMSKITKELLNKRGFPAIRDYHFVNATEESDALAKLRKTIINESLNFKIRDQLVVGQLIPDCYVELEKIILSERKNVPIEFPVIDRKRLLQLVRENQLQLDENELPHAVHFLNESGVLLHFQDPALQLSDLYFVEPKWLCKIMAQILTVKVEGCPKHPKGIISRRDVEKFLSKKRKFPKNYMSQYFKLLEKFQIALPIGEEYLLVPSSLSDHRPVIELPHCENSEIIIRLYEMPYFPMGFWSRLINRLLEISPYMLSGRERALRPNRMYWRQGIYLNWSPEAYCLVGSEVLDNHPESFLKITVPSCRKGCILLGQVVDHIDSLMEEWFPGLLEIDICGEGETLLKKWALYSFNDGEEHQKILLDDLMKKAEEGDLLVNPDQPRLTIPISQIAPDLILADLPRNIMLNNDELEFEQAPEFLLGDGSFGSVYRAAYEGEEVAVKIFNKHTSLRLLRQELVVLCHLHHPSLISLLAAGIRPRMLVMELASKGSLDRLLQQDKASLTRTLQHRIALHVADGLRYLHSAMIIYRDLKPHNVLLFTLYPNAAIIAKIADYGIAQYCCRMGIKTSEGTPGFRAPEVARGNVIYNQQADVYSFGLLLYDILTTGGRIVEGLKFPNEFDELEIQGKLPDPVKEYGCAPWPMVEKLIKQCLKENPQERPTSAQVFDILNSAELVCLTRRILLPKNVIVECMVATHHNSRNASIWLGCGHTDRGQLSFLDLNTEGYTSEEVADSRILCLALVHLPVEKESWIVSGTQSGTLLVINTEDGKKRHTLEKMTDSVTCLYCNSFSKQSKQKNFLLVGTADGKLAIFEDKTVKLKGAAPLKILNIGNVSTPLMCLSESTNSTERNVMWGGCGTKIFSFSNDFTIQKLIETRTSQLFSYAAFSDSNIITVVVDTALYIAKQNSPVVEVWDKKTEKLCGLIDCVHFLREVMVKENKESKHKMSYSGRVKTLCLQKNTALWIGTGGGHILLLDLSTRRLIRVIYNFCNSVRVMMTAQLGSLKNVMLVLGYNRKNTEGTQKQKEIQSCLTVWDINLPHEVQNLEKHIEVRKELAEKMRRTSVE
Chain of Albumin (P02768 whole entry): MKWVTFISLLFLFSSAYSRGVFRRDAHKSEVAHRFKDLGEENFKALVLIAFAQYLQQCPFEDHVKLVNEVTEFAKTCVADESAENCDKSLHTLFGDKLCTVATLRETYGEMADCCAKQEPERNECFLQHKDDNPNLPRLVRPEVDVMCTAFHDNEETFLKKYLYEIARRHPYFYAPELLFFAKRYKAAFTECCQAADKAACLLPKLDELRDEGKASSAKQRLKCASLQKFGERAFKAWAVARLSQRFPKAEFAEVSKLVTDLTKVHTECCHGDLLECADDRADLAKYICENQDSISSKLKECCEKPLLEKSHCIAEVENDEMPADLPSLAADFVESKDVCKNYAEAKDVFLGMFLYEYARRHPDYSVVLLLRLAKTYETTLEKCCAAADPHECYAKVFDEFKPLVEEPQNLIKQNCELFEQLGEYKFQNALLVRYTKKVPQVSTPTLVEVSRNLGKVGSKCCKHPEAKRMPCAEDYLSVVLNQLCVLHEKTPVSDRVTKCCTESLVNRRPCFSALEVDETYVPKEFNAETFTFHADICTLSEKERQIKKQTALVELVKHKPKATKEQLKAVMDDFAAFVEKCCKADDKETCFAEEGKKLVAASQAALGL
Chain of Inhibitor of nuclear factor kappa-B kinase subunit alpha (O15111 whole entry): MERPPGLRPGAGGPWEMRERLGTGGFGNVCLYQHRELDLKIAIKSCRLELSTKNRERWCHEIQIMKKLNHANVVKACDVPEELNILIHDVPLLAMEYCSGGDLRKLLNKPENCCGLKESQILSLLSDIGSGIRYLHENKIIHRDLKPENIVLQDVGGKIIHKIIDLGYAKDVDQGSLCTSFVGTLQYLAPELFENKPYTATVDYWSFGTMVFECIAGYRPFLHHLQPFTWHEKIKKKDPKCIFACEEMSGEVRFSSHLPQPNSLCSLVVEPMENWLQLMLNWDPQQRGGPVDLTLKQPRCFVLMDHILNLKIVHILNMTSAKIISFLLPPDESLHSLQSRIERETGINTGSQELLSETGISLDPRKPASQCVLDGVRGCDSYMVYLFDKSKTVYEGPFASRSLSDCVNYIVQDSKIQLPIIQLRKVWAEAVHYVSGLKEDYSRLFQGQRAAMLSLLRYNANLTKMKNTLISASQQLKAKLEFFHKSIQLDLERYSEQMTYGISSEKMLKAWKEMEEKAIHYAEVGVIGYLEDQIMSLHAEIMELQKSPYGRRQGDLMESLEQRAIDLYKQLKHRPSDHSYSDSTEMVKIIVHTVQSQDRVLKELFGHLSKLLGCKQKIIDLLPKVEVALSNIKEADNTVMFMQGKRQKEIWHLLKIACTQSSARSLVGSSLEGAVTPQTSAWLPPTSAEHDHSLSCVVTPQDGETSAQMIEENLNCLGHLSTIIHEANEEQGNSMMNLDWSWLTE

Compound: COc1ncc(-c2cc3c(c(NC(=O)CN4CCOCC4)c2)COC3)cc1NS(C)(=O)=O
- IC50 [1]: > 10 µM
- Activity (Rattus norvegicus [2]): inactive
- IC50 [3]: > 10 µM
- IC50 (Aurora kinase A): > 10 µM
- concentration at 1 h [4]: 520 nM
- Vd [5]: 1.1 L/kg
- AUC(0-inf) [6]: 673 ng·h/mL
- Ratio IC50 (Homo sapiens [7]): 63
- solubility kinetic at 1 h [8]: 185 µg/mL (≈ 400 µM)
- IC50 [9]: > 10 µM
- AUC(0-inf) [10]: 2620 ng·h/mL
- CLH [11]: < 0.5 mL/min/g
- Drug uptake(free) [12]: 0.032 µM
- IC50 [13]: > 10 µM
- fraction unbound (Albumin): 0.36
- pIC50 [14]: < 5
- half-life [15]: 1.3 h
- Ratio IC50 (Homo sapiens [16]): 50
- Activity (Rattus norvegicus [17]): Active
- Ratio IC50 (Homo sapiens [18]): 25
- concentration at 1 h [19]: 1270 nM
- IC50 [20]: > 10 µM
- CLH [21]: < 0.5 mL/min/g
- AUC(0-inf) [22]: 454 ng·h/mL
- CLH [23]: < 0.5 mL/min/g
- IC50 [24]: > 10 µM
- IC50 [25]: > 10 µM
- F [26]: 54%
- IC50 (Aurora kinase B): > 10 µM
- CL [27]: < 20%
